ChEMBL document CHEMBL1127414 (J Med Chem, 1994)
pIC50: −log10 of the molar value.

What was measured:
[1] = target: T1, Squalene synthase (Rattus norvegicus) (UniProt Q02769); experiment: Concentration required to inhibit rat liver squalene synthase enzyme relative to control (L-694,599)
T1 sequence (whole entry): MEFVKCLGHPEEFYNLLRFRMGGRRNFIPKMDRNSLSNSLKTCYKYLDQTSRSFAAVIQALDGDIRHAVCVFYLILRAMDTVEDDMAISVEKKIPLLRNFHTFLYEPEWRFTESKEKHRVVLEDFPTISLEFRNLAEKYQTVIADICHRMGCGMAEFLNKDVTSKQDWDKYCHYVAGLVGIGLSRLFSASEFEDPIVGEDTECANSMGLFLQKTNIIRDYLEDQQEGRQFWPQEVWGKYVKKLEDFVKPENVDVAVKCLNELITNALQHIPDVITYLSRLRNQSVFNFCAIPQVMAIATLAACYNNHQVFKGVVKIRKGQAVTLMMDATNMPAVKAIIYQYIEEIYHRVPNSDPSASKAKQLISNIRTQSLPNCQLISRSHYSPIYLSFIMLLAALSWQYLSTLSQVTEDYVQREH
In short: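 Enzyme from rat liver. […] Inhibitors added in DMSO (0.3% final) as 3-fold serial dilutions, usually up to 30 ng/mL (about 40 nM). IC50 read from % inhibition vs log concentration.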

Squalene synthase = target: T2, Squalene synthase (Rattus norvegicus, UniProt Q02769); experiment: Tested for inhibition against squalene synthase enzyme in rat liver
T2 sequence (Q02769 whole entry): T1 sequence (whole entry)

[2] = target: T3, Squalene synthase (Mus musculus) (UniProt P53798); experiment: Tested for the effective dose required for the incorporation of [5-3H]-mevalonolactone into cholesterol by in vivo mouse assay by peroral administration; assay type: functional, organism-based
T3 sequence (whole entry): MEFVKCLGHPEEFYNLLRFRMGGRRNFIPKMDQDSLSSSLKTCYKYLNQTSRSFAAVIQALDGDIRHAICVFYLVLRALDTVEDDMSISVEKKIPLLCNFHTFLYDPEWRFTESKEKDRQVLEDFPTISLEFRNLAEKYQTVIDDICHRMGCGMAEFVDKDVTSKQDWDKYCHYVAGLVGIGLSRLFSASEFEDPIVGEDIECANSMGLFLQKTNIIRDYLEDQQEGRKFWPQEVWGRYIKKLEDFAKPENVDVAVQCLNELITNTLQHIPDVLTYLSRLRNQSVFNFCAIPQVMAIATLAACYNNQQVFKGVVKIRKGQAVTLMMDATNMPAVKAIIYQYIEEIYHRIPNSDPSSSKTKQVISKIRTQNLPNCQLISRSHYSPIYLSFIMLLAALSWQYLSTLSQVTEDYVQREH
In short: (§1)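 Female Swiss Webster mice (~25 g), six per group, dosed po by gavage with inhibitor suspended in 5% emulphor. 30 min later, 0.5 μCi/mouse [5-3H]mevalonolactone in saline given sc. Livers removed 30 min after that and saponified in KOH/EtOH overnight at 55 °C, then petroleum-ether extracted. Nonsaponifiable dpm counted. Compounds first tested at a single dose (typically 12 or 24 mg/kg).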

Mus musculus = experiment: Ability to inhibit the incorporation of [5-3H]-mevalonolactone into cholesterol by in vivo mouse assay by peroral administration at a dose of 24 mg/kg; assay type: functional; conditions: route oral; in short: as §1

| SMILES | Relative activity [1] | pIC50 (Squalene synthase) | ED50 [2] | inhibition in vivo at 24 mg/kg (Mus musculus) |
| --- | --- | --- | --- | --- |
| C=C(CCC12OC(C(=O)O)C(O)(C(=O)O)C(C(=O)O)(O1)[C@H](OC(=O)NCC1CC1)[C@H]2O)[C@@H](OC(C)=O)[C@H](C)Cc1ccccc1 (some centres undefined) | 0.04 | 7.77 | 8 mg/kg | – |
| C=C(CCC12OC(C(=O)O)C(O)(C(=O)O)C(C(=O)O)(O1)[C@H](OC(=O)CC(C)C)[C@H]2O)[C@@H](OC(C)=O)[C@H](C)Cc1ccccc1 (some centres undefined) | 0.13 | 8.37 | 11 mg/kg | – |
| C=C(CCC12OC(C(=O)O)C(O)(C(=O)O)C(C(=O)O)(O1)[C@H](OC(=O)N(C)C)[C@H]2O)[C@@H](OC(C)=O)[C@H](C)Cc1ccccc1 (some centres undefined) | – | – | > 24 mg/kg | – |
| C=C(CCC12OC(C(=O)O)C(O)(C(=O)O)C(C(=O)O)(O1)[C@H](OCCCC)[C@H]2O)[C@@H](OC(C)=O)[C@H](C)Cc1ccccc1 (some centres undefined) | 0.08 | 8.70 | 12 mg/kg | – |
| C=C(CCC12OC(C(=O)O)C(O)(C(=O)O)C(C(=O)O)(O1)[C@H](OCCC)[C@H]2O)[C@@H](OC(C)=O)[C@H](C)Cc1ccccc1 (some centres undefined) | 0.05 | 8.00 | 8 mg/kg | – |
| C=C(CCC12OC(C(=O)O)C(OCCCCCCCCCCCC)(C(=O)O)C(C(=O)O)(O1)[C@H](O)[C@H]2O)[C@@H](OC(C)=O)[C@H](C)Cc1ccccc1 (some centres undefined) | 0.08 | 8.92 | – | – |
| C=C(CCC12OC(C(=O)O)C(O)(C(=O)O)C(C(=O)O)(O1)[C@H](OC(=O)CCC)[C@H]2O)[C@@H](OC(=O)CCC)[C@H](C)Cc1ccccc1 (some centres undefined) | 0.027 | 8.01 | – | 1% |
| C=C(CCC12OC(C(=O)O)C(O)(C(=O)O)C(C(=O)O)(O1)[C@H](OC(=O)NC(C)C)[C@H]2O)[C@@H](OC(C)=O)[C@H](C)Cc1ccccc1 (some centres undefined) | 0.05 | 8.10 | 6 mg/kg | – |
| C=C(CCC12OC(C(=O)O)C(O)(C(=O)O)C(C(=O)O)(O1)[C@H](OC(=O)OC)[C@H]2O)[C@@H](OC(C)=O)[C@H](C)Cc1ccccc1 (some centres undefined) | 0.06 | 8.46 | 9 mg/kg | – |
| CCCC(=O)O[C@@H]1[C@@H](O)C2(CCCCCCc3ccccc3)OC(C(=O)O)C(O)(C(=O)O)C1(C(=O)O)O2 (some centres undefined) | 0.0008 | 6.44 | – | -6% |
| CCCC(=O)O[C@@H]1[C@@H](O)C2(CCCCc3cccc4ccccc34)OC(C(=O)O)C(O)(C(=O)O)C1(C(=O)O)O2 (some centres undefined) | 0.00014 | 5.74 | – | – |
| C=C(CCC12OC(C(=O)O)C(O)(C(=O)O)C(C(=O)O)(O1)[C@H](OC(=O)NCCC[C@@H](C)C[C@@H](C)CC)[C@H]2O)[C@@H](OC(C)=O)[C@H](C)Cc1ccccc1 (some centres undefined) | 0.25 | 9.10 | – | -2% |
| CC[C@H](C)C[C@H](C)CCC(=O)O[C@@H]1[C@@H](O)C2(CCCCc3ccccc3)OC(C(=O)O)C(O)(C(=O)O)C1(C(=O)O)O2 (some centres undefined) | 0.002 | 6.86 | – | – |
| C=C(CCC12OC(C(=O)O)C(O)(C(=O)O)C(C(=O)O)(O1)[C@H](OC(=O)C(C)C)[C@H]2O)[C@@H](OC(C)=O)[C@H](C)Cc1ccccc1 (some centres undefined) | 0.02 | 7.68 | 8 mg/kg | – |
| CC(/C=C/CCC(=O)O[C@@H]1[C@@H](O)C2(CCCCC(C)Cc3ccccc3)OC(C(=O)O)C(O)(C(=O)O)C1(C(=O)O)O2)CCCc1ccccc1 (some centres undefined) | 1 | 9.85 | – | 8% |
| C=C(CCC12OC(C(=O)O)C(O)(C(=O)O)C(C(=O)O)(O1)[C@H](OC(=O)NC1CC1)[C@H]2O)[C@@H](OC(C)=O)[C@H](C)Cc1ccccc1 (some centres undefined) | 0.09 | 8.49 | 11 mg/kg | – |

| SMILES | Relative activity [1] | pIC50 (Squalene synthase) | ED50 [2] | inhibition in vivo at 24 mg/kg (Mus musculus) |
| --- | --- | --- | --- | --- |
| C=C(CCC12OC(C(=O)O)C(O)(C(=O)O)C(C(=O)O)(O1)[C@H](OCCC[C@@H](C)C[C@@H](C)CC)[C@H]2O)[C@@H](OC(C)=O)[C@H](C)Cc1ccccc1 (some centres undefined) | 1 | 9.70 | – | 38% |
| C=C(C)CC(=O)O[C@@H]1[C@@H](O)C2(CCC(=C)[C@@H](OC(C)=O)[C@H](C)Cc3ccccc3)OC(C(=O)O)C(O)(C(=O)O)C1(C(=O)O)O2 (some centres undefined) | 0.06 | 8.25 | 12 mg/kg | – |
| C=C(CCC12OC(C(=O)O)C(O)(C(=O)O)C(C(=O)O)(O1)[C@H](OC(C)=O)[C@H]2O)[C@@H](OC(C)=O)[C@H](C)Cc1ccccc1 (some centres undefined) | 0.02 | 7.44 | 18 mg/kg | – |
| C=C(CCC12OC(C(=O)O)C(O)(C(=O)O)C(C(=O)O)(O1)[C@H](OC(=S)NC(C)C)[C@H]2O)[C@@H](OC(C)=O)[C@H](C)Cc1ccccc1 (some centres undefined) | – | 7.85 | – | – |
| C=C(CCC12OC(C(=O)O)C(O)(C(=O)O)C(C(=O)O)(O1)[C@H](OCCC(C)C)[C@H]2O)[C@@H](OC(C)=O)[C@H](C)Cc1ccccc1 (some centres undefined) | 0.09 | 8.64 | 9 mg/kg | – |
| C=C(CCC12OC(C(=O)O)C(O)(C(=O)O)C(C(=O)O)(O1)[C@H](OC(=O)CCCOC)[C@H]2O)[C@@H](OC(C)=O)[C@H](C)Cc1ccccc1 (some centres undefined) | 0.03 | 7.60 | 20 mg/kg | – |
| C=C(CCC12OC(C(=O)O)C(O)(C(=O)O)C(C(=O)O)(O1)[C@H](OC(=O)NC)[C@H]2O)[C@@H](OC(C)=O)[C@H](C)Cc1ccccc1 (some centres undefined) | – | – | 11 mg/kg | – |
| C=C(CCC12OC(C(=O)O)C(O)(C(=O)O)C(C(=O)O)(O1)[C@H](OC(=O)[C@@H](C)CC)[C@H]2O)[C@@H](OC(C)=O)[C@H](C)Cc1ccccc1 (some centres undefined) | 0.04 | 7.74 | 24 mg/kg | – |
| C=C(CCC12OC(C(=O)O)C(O)(C(=O)O)C(C(=O)O)(O1)[C@H](OC(=O)NC1CCC1)[C@H]2O)[C@@H](OC(C)=O)[C@H](C)Cc1ccccc1 (some centres undefined) | 0.05 | 7.85 | 6 mg/kg | – |
| C=C(CCC12OC(C(=O)O)C(O)(C(=O)O)C(C(=O)O)(O1)[C@H](OC(=O)NCc1ccccc1)[C@H]2O)[C@@H](OC(C)=O)[C@H](C)Cc1ccccc1 (some centres undefined) | 0.14 | 8.80 | 40 mg/kg | – |
| C=C(CCC12OC(C(=O)O)C(O)(C(=O)O)C(C(=O)O)(O1)[C@H](OC(=O)CC)[C@H]2O)[C@@H](OC(C)=O)[C@H](C)Cc1ccccc1 (some centres undefined) | 0.02 | 7.96 | 12 mg/kg | – |
| C=C(CCC12OC(C(=O)O)C(O)(C(=O)O)C(C(=O)O)(O1)[C@H](OC(=O)OCC)[C@H]2O)[C@@H](OC(C)=O)[C@H](C)Cc1ccccc1 (some centres undefined) | 0.02 | 8.04 | 9 mg/kg | – |
| C=C(CCC12OC(C(=O)O)C(O)(C(=O)O)C(C(=O)O)(O1)[C@H](OC(=O)CCC)[C@H]2O)[C@@H](OC(C)=O)[C@H](C)Cc1ccccc1 (some centres undefined) | 0.07 | 8.04 | 4.5 mg/kg | – |
| C=C(CCC12OC(C(=O)O)C(O)(C(=O)O)C(C(=O)O)(O1)[C@H](OC(=O)NCC)[C@H]2O)[C@@H](OC(C)=O)[C@H](C)Cc1ccccc1 (some centres undefined) | 0.02 | 7.80 | 11 mg/kg | – |
| C=C(CCC12OC(C(=O)O)C(O)(C(=O)O)C(C(=O)O)(O1)[C@H](OC(=O)OC(C)C)[C@H]2O)[C@@H](OC(C)=O)[C@H](C)Cc1ccccc1 (some centres undefined) | 0.1 | 8.52 | 10 mg/kg | – |
